# Laboratory results reported in ChEMBL document CHEMBL1275434, “In vitro evaluation of CBR-2092, a novel rifamycin-quinolone hybrid antibiotic: studies of the mode of action in Staphylococcus aureus” (Antimicrob Agents Chemother, 2008).
# Activity calls are given as the source filed them. The calls are words filed in the database; no cut-off is given here.
# Tests used:
# Staphylococcus aureus [1] = experiment: Antimicrobial activity against rifampin-sensitive Staphylococcus aureus CB190 harboring rpoB D471Y mutant gene by broth microdilution method; assay type: functional
# Summary of the method: (§1)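 CLSI broth microdilution MIC in cation-adjusted Mueller-Hinton (MHII) broth supplemented with 0.002% (vol/vol) polysorbate 80, included to limit compound loss to plastic surfaces.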
# Staphylococcus aureus [2] = experiment: Antimicrobial activity against Staphylococcus aureus CB1327 harboring rpoB H481Y and gyrA S84L mutant genes selected after 0.2 ug/ml drug exposure by broth microdilution method; assay type: functional
# Summary of the method: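 CLSI broth microdilution MIC in cation-adjusted Mueller-Hinton (MHII) broth with 0.002% (vol/vol) polysorbate 80. Single-step mutants were selected on agar […], purified by drug-free passage, their phenotype re-verified, and resistance loci sequenced.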
# Staphylococcus aureus [3] = experiment: Antimicrobial activity against Staphylococcus aureus CB1952 harboring rpoB S486L, gyrA […], gyrA E88Q, gyrA G532S, parC S80F, parC E84L mutant genes selected after CBR-2092 exposure for 21 days by agar dilution method; assay type: functional; details: CB1952, 504 h
# Summary of the method: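 CLSI agar dilution MIC on MHII base medium against strains from multistep passage (up to 20–21 days) of parents with preexisting rifamycin and/or quinolone resistance.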
# Staphylococcus aureus [4] = experiment: Antimicrobial activity against Staphylococcus aureus CB370 harboring rifampin-resistant rpoB H481Y mutant gene by broth microdilution method; assay type: functional; summary of the method: as §1
# Staphylococcus aureus [5] = experiment: Activity at Staphylococcus aureus wild-type GyrA
# Summary of the method: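 Recombinant S. aureus gyrase (wild-type GyrA with His-tagged GyrB; 250 U per μg). SDS/proteinase K stop. Gel quantitation of linear cleavage product gave CC50, the mean of two or more assays.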
# Staphylococcus aureus [6] = experiment: Antimicrobial activity against Staphylococcus aureus CB1333 harboring rpoB H481Y, parC S80F and parE L517F mutant genes selected after 0.8 ug/ml drug exposure by broth microdilution method; assay type: functional
# Staphylococcus aureus [7] = experiment: Inhibition of cell wall synthesis in rifamycin-resistant Staphylococcus aureus CB370 harboring rpoB H481Y mutant gene assessed as decrease in [2,3-3H]D-alanine incorporation at 0.5 ug/ml; assay type: functional, organism-based
# Summary of the method: (§2)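 Time-course radiolabel incorporation in S. aureus cultures with test agent. Precursors: [methyl-3H]thymidine (DNA), [5,6-3H]uridine (RNA), L-[3,4,5-3H]leucine (protein), [2,3-3H]D-alanine (cell wall). At each time point, incorporation with agent is expressed relative to the DMSO-treated control culture as percent incorporation. Time-zero incorporation is set to 100%.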
# Staphylococcus aureus [8] = experiment: Antimicrobial activity against Staphylococcus aureus CB1883 harboring rpoB R484H mutant gene, L520 deficient gyrA gene, gyrA S84L mutant gene and R236 duplicated par C gene; assay type: functional
# Staphylococcus aureus [9] = experiment: Antimicrobial activity against Staphylococcus aureus CB1947 harboring rpoB H481Y, gyrA S84L, E697 deficient gyrA, parC G167V mutant genes selected after CBR-2092 exposure for 20 days by broth microdilution method; details: CB1947, 480 h
# Staphylococcus aureus [10] = experiment: Antimicrobial activity against Staphylococcus aureus CB370 harboring rpoB H481Y mutant gene by broth microdilution method; assay type: functional; summary of the method: as §1
# Staphylococcus aureus [11] = experiment: Inhibition of protein synthesis in rifamycin-resistant Staphylococcus aureus CB370 harboring rpoB H481Y mutant gene assessed as decrease in L-[3,4,5-3H]leucine incorporation at 0.5 ug/ml; assay type: functional, organism-based; summary of the method: as §2
# Staphylococcus aureus [12] = experiment: Antimicrobial activity against Staphylococcus aureus CB1881 harboring rpoB R484H mutant gene and L520 deficient gyrA gene by agar dilution method; assay type: functional
# Summary of the method: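 CLSI agar dilution MIC on MHII base medium against stepwise-passage isolates; passage was in MHII broth without polysorbate 80, daily at 37°C.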
# Staphylococcus aureus [13] = experiment: Inhibition of protein synthesis in quinolone-resistant Staphylococcus aureus CB814 harboring gyrA S84L and parC S80F mutant genes assessed as decrease in L-[3,4,5-3H]leucine incorporation at 0.5 ug/ml; assay type: functional, organism-based; summary of the method: as §2
# Staphylococcus aureus [14] = experiment: Antimicrobial activity against Staphylococcus aureus CB1884 by broth microdilution method; assay type: functional
# Summary of the method: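 CLSI broth microdilution MIC in MHII broth with 0.002% (vol/vol) polysorbate 80. Isolates came from daily stepwise broth passage at sub-MIC drug (MHII without polysorbate 80, 10^6 CFU/ml inoculum, 20–24 h shaking at 37°C), were purified drug-free, and were sequenced at target loci.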
# [15] = Inhibition of Staphylococcus aureus RpoB H481Y mutant
# Summary of the method: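 Recombinant S. aureus σA RNA polymerase holoenzyme carrying RpoB H481Y. Single-round transcription of the pGL2B-T7A1-G-less template. The 272-nt G-less RNA product is quantified by gel electrophoresis. IC50 is the concentration that inhibits 50% of product formed without inhibitor.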
# Staphylococcus aureus [16] = experiment: Antimicrobial activity against Staphylococcus aureus CB812 harboring rpo B H481Y and gyrA S84L mutant genes by broth microdilution method; assay type: functional; summary of the method: as §1
# Staphylococcus aureus [17] = experiment: Antimicrobial activity against wild-type Staphylococcus aureus CB190; assay type: functional
# Staphylococcus aureus [18] = experiment: Antimicrobial activity against Staphylococcus aureus CB370 harboring rpoB H481Y mutant gene by agar dilution method; assay type: functional
# Summary of the method: (§3)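 CLSI agar dilution MIC with cation-adjusted Mueller-Hinton (MHII) agar as the base medium.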
# Staphylococcus aureus [19] = experiment: Antimicrobial activity against Staphylococcus aureus CB1884 harboring rpoB R484H mutant gene, L520 deficient gyrA gene, gyrA S84L mutant gene, R236 duplicated par C gene and parC H103Y mutant gene; assay type: functional
# Staphylococcus aureus [20] = experiment: Antimicrobial activity against Staphylococcus aureus CB815 harboring rpoB H481Y, gyrA […] and parC S80F mutant genes by agar dilution method; assay type: functional; summary of the method: as §3
# [21] = Inhibition of Staphylococcus aureus wild-type RNA polymerase RpoB
# Summary of the method: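 Recombinant S. aureus σA RNA polymerase holoenzyme in a single-round transcription assay using the pGL2B-T7A1-G-less template. The 272-nucleotide G-less RNA product was quantified by gel electrophoresis. IC50 is the concentration halving the product formed without test agent.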
# Staphylococcus aureus [22] = experiment: Antimicrobial activity against Staphylococcus aureus CB1522 harboring by broth microdilution method; assay type: functional
# Staphylococcus aureus [23] = experiment: Antimicrobial activity against rifampin-sensitive Staphylococcus aureus CB190 by broth microdilution method; assay type: functional; summary of the method: as §1
# Staphylococcus aureus [24] = experiment: Antimicrobial activity against Staphylococcus aureus CB1524 harboring rpoB H481Y and gyrA G773V mutant genes selected after 0.25 ug/ml drug exposure by broth microdilution method; assay type: functional
# Summary of the method: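 CLSI broth microdilution in cation-adjusted Mueller-Hinton (MHII) broth supplemented with 0.002% (vol/vol) polysorbate 80 to limit compound loss to plastic. Strains are spontaneous single-step mutants isolated on agar from an rpoB H481Y parent (RN4220 background), purified through drug-free passage with the resistance phenotype re-verified as stable before testing; target loci genotyped by PCR amplification and sequencing.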
# [25] = system: DNA gyrase subunit A (Staphylococcus aureus), P20831 [S84L]; experiment: Activity at Staphylococcus aureus wild-type GyrA S84L mutant
# Staphylococcus aureus [26] = experiment: Antimicrobial activity against rifampin-sensitive Staphylococcus aureus CB190 harboring rpoB Q468L mutant gene by broth microdilution method; assay type: functional; summary of the method: as §1
# Staphylococcus aureus [27] = experiment: Antimicrobial activity against Staphylococcus aureus CB815 harboring rpoB H481Y, gyrA S84L and parC S80F mutant genes by broth microdilution method
# Staphylococcus aureus [28] = experiment: Inhibition of protein synthesis in Staphylococcus aureus CB190 assessed as decrease in L-[3,4,5-3H]leucine incorporation at 0.5 ug/ml; assay type: functional, organism-based
smiles,measurement,setting,value
CO[C@H]1/C=C/O[C@@]2(C)Oc3c(C)c(O)c4c(O)c(c(/C=N/N5CCC(N(C)C6([C@@H]7CCN(c8c(F)cn9c(=O)c(C(=O)O)cc(C%10CC%10)c9c8C)C7)CC6)CC5)c(O)c4c3C2=O)NC(=O)/C(C)=C\C=C\[C@H](C)[C@H](O)[C@@H](C)[C@@H](O)[C@@H](C)[C@H](OC(C)=O)[C@@H]1C,MIC,Staphylococcus aureus [1],0.25 µg/mL
same,MIC,Staphylococcus aureus [2],0.5 µg/mL
same,MIC,Staphylococcus aureus [3],4 µg/mL
same,MIC,Staphylococcus aureus [4],0.12 µg/mL
same,CC50,Staphylococcus aureus [5],1500 nM
same,MIC,Staphylococcus aureus [6],16 µg/mL
same,Activity,Staphylococcus aureus [7],Active
same,Time,Staphylococcus aureus [8],47 min
same,MIC,Staphylococcus aureus [9],4 µg/mL
same,MIC,Staphylococcus aureus [10],0.12 µg/mL
same,Activity,Staphylococcus aureus [11],Active
same,MIC,Staphylococcus aureus [12],0.25 µg/mL
same,Activity,Staphylococcus aureus [13],Active
same,MIC,Staphylococcus aureus [14],64 µg/mL
same,IC50,[15],> 25 µM
same,MIC,Staphylococcus aureus [16],0.5 µg/mL
same,Time,Staphylococcus aureus [17],38 min
same,MIC,Staphylococcus aureus [18],0.03 µg/mL
same,Time,Staphylococcus aureus [19],65 min
same,MIC,Staphylococcus aureus [20],0.25 µg/mL
same,IC50,[21],34 nM
same,MIC,Staphylococcus aureus [22],0.25 µg/mL
same,MIC,Staphylococcus aureus [23],0.015 µg/mL
same,MIC,Staphylococcus aureus [24],2 µg/mL
same,CC50,[25],> 150 µM
same,MIC,Staphylococcus aureus [26],0.25 µg/mL
same,MIC,Staphylococcus aureus [27],2 µg/mL
same,Activity,Staphylococcus aureus [28],Active
